ChEMBL document CHEMBL1155725, “Antimicrobial cuparene-type sesquiterpenes, enokipodins C and D, from a mycelial culture of Flammulina velutipes” (2001)
Activity calls are given as the source filed them. No cut-off for these calls is given here.

How the values were obtained:
Bacillus subtilis [1] = assay: Antimicrobial activity against Bacillus subtilis LMA0011 at 25 ug/8 mm disk after 18 hrs by paper disk method; assay type: functional
How it was run: (§1)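 Disk diffusion: 25 or 50 µg sample in acetone (20 µL) on air-dried 8 mm paper disk, placed on agar seeded with organism; plates held overnight at 4 °C for diffusion, then 37 °C for 18 h. Read-out: diameter of clear inhibition zone; triplicate.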

Bacillus subtilis [2] = assay: Antimicrobial activity against Bacillus subtilis LMA0011 at 50 ug/8 mm disk after 18 hrs by paper disk method; assay type: functional; how it was run: as §1
Staphylococcus aureus [3] = assay: Antimicrobial activity against Staphylococcus aureus AHU1142 at 25 ug/8 mm disk after 18 hrs by paper disk method; assay type: functional; how it was run: as §1
Staphylococcus aureus [4] = assay: Antimicrobial activity against Staphylococcus aureus AHU1142 at 50 ug/8 mm disk after 18 hrs by paper disk method; assay type: functional; how it was run: as §1
Escherichia coli [5] = assay: Antimicrobial activity against Escherichia coli AHU1714 at 25 ug/8 mm disk after 18 hrs by paper disk method; assay type: functional; how it was run: as §1
Escherichia coli [6] = assay: Antimicrobial activity against Escherichia coli AHU1714 at 50 ug/8 mm disk after 18 hrs by paper disk method; assay type: functional; how it was run: as §1
Pseudomonas fluorescens [7] = assay: Antimicrobial activity against Pseudomonas fluorescens AHU1719 at 25 ug/8 mm disk after 18 hrs by paper disk method; assay type: functional; how it was run: as §1
Pseudomonas fluorescens [8] = assay: Antimicrobial activity against Pseudomonas fluorescens AHU1719 at 50 ug/8 mm disk after 18 hrs by paper disk method; assay type: functional; how it was run: as §1
Cladosporium herbarum = assay: Antifungal activity against Cladosporium herbarum AHU9262 after 3 days by TLC plate assay; assay type: functional, organism-based
How it was run: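 TLC bioautography: EtOAc extract of culture filtrate (equivalent to 0.25 mL medium) developed in CHCl3–MeOH 25:1, sprayed with C. herbarum spore suspension, incubated 25 °C under humid conditions for 3 days; inhibitory zones matched to UV 254 nm spots.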

Bacillus subtilis [9] = assay: Antimicrobial activity against Bacillus subtilis LMA0011 at 12.5 ug/8 mm disk after 18 hrs by paper disk method; assay type: functional
How it was run: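 Positive-control disk diffusion: pentachlorophenol 12.5 µg on 8 mm paper disk on seeded agar; overnight at 4 °C, then 37 °C for 18 h; clear inhibition-zone diameter measured; triplicate.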

Row | SMILES | inhibition zone (IZ) (Bacillus subtilis [1]) | inhibition zone (IZ) (Bacillus subtilis [2]) | inhibition zone (IZ) (Staphylococcus aureus [3]) | inhibition zone (IZ) (Staphylococcus aureus [4]) | inhibition zone (IZ) (Escherichia coli [5]) | inhibition zone (IZ) (Escherichia coli [6]) | inhibition zone (IZ) (Pseudomonas fluorescens [7]) | inhibition zone (IZ) (Pseudomonas fluorescens [8]) | Activity (Cladosporium herbarum) | inhibition zone (IZ) (Bacillus subtilis [9])
1 | Cc1cc2c(cc1O)[C@@]1(C)CC[C@@](O)(O2)C1(C)C [ENOKIPODIN A] | 28 mm | 32.6 mm | 19.2 mm | 25.2 mm | 0 mm | 0 mm | 0 mm | 0 mm | Active | –
2 | CC1=CC(=O)C([C@@]2(C)CCC(=O)C2(C)C)=CC1=O [ENOKIPODIN B] | 17 mm | 21 mm | 0 mm | 14 mm | 0 mm | 0 mm | – | – | Active | –
3 | Cc1cc2c(cc1O)[C@@]1(C)[C@H](O)C[C@@](O)(O2)C1(C)C [ENOKIPODIN C] | 20 mm | 26 mm | 18 mm | 21.2 mm | 0 mm | 0 mm | 0 mm | 0 mm | Active | –
4 | CC1=CC(=O)C([C@@]2(C)[C@H](O)CC(=O)C2(C)C)=CC1=O [ENOKIPODIN D] | 11 mm | 16 mm | 0 mm | 11.6 mm | 0 mm | 0 mm | – | – | Active | –
5 | Oc1c(Cl)c(Cl)c(Cl)c(Cl)c1Cl [PENTACHLOROPHENOL] | 31 mm | – | – | – | – | – | – | – | – | 26.6 mm
